ChEMBL document CHEMBL1671700, “Structure-activity analysis of vinylogous urea inhibitors of human immunodeficiency virus-encoded ribonuclease H” (Antimicrob Agents Chemother, 2010)
Active and inactive are the calls of the source. No cut-off for these calls is given here.

Columns and labels:
[1] = target: T1, Human immunodeficiency virus type 1 reverse transcriptase (Human immunodeficiency virus 1, UniProt Q72547); assay: Inhibition of RNase H activity of HIV-1 HXB2 reverse transcriptase p66/p51 after 10 mins by fluorescence spectrophotometry
In short: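 His-p66/His-p51 RT from HIV-1 HXB2, 250 ng, with 250 nM 18-nt 3′-fluorescein RNA annealed to 5′-dabsyl DNA. Hydrolysis started by adding hybrid. 37°C, fluorescence (ex 475/em 520 nm) read every minute for 10 min. Percent inhibition from initial rates, plotted against log concentration. Triplicate.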

[2] = test system: Human immunodeficiency virus 1; assay: Antiviral activity against HIV-1 isolate RF infected in human CEM-SS cells assessed as inhibition of virus induced cytopathic effect by XTT assay; type: functional, organism-based; settings: Human immunodeficiency virus 1, isolate RF
In short: (§1)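 HIV-1 RF isolate in human T-cell line CEM-SS; XTT-based cell viability read-out following Weislow et al.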

[3] = Cytotoxicity against human CEM-SS cells by XTT assay; type: cell-based; in short: as §1
[4] = target: Human immunodeficiency virus type 1 reverse transcriptase (Human immunodeficiency virus 1) (UniProt Q72547); assay: Binding affinity to HIV-1 HXB2 reverse transcriptase p66/p51 assessed as changes in enzyme orientation on polypurine tract-containing RNA-DNA hybrid by FRET assay
In short: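 Single-molecule FRET. Substrate: 21-nt PPT:D2 RNA-DNA primer annealed at 1.2:1 to a biotinylated 50-nt DNA template. Cy5 acceptor near the template 3′ end; Cy3 donor on the RNase H C terminus of p66. His-p66/His-p51 RT is from the HXB2 isolate. Inhibitor was added at 10 μM final.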

[5] = target: Human immunodeficiency virus type 1 reverse transcriptase (Human immunodeficiency virus 1) (UniProt Q72547); assay: Inhibition of DNA-dependent DNA polymerase activity of HIV1 HXB2 reverse transcriptase p66/p51at 50 uM after 10 mins by fluorescence spectrophotometry
[6] = target: Human immunodeficiency virus type 1 reverse transcriptase (Human immunodeficiency virus 1) (UniProt Q72547); assay: Binding affinity to HIV-1 HXB2 reverse transcriptase p66/p51 at increased temperature by Van't Hoff analysis
In short: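 His-p66/His-p51 RT (4 nM) and RNA-DNA hybrid (250 nM) were run at 20, 25, 30 and 35°C. The reaction was started with substrate, incubated 30 min and quenched with EDTA. Product fluorescence was read, with quadruplicate dose-response curves at each temperature. Ki was fitted as v_i/v_o = 1/[1 + ([I]/Ki)], simple nontight-binding inhibition.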

Reverse transcriptase = Reverse transcriptase (Human immunodeficiency virus 2, UniProt Q06347); assay: Inhibition of RNase H activity of HIV-2 reverse transcriptase
Reverse transcriptase, sequence (Q06347 whole entry): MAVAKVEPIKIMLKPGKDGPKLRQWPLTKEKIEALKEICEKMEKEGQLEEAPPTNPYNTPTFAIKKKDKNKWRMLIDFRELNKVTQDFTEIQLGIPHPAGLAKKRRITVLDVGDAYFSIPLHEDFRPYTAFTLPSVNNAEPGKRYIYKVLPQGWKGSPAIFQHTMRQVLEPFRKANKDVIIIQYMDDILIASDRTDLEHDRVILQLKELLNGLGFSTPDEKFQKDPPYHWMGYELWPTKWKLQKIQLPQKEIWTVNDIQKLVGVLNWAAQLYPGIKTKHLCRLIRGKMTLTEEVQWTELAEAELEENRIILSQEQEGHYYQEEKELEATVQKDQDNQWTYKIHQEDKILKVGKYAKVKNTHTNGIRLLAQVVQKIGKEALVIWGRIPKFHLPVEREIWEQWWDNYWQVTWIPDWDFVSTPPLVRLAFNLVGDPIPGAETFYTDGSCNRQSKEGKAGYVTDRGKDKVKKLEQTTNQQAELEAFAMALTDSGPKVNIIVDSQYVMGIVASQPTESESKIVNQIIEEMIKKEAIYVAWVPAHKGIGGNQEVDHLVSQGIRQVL

[7] = target: T1, Human immunodeficiency virus type 1 reverse transcriptase; assay: Inhibition of RNase H activity of HIV-1 reverse transcriptase
In short: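 Recombinant His-p66/His-p51 RT (HXB2) was mixed with inhibitor in DMSO, then the reaction was started with 18-bp hybrid (3′-fluorescein RNA/5′-dabsyl DNA). Run at 37°C for 10 min, read ex 475/em 520 nm every minute. IC50 from initial-rate % inhibition vs log[inhibitor], triplicate.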

[8] = target: Human immunodeficiency virus type 1 reverse transcriptase (Human immunodeficiency virus 1) (UniProt Q72547); assay: Inhibition of RNase H activity of HIV-1 HXB2 reverse transcriptase p66/p51 preincubated with compound and RNA-DNA hybrid substrate followed by addition of magnesium ions
[9] = target: Human immunodeficiency virus type 1 reverse transcriptase (Human immunodeficiency virus 1) (UniProt Q72547); assay: Inhibition of RNase H activity of HIV-1 HXB2 reverse transcriptase p66/p51 pre-incubated with RNA-DNA hybrid followed by addition of compound and magnesium ions

Row | IC50 [1] | SMILES | other results
1 | > 500 µM | COc1ccccc1NC(=O)c1c(NC(=O)Cc2ccccc2)sc2c1CCCCC2 | IC50 [2]: 54 µM; CC50 [3]: 141 µM
2 | 14 µM | NC(=O)c1c(N)sc2c1CCCC2 | –
3 | > 500 µM | O=C(Nc1sc2c(c1C(=O)Nc1cccc3ccccc13)CCCCC2)c1ccccc1F | –
4 | > 500 µM | Cc1ccc(NC(=O)c2c(NC(=O)c3ccccc3F)sc3c2CCCCC3)cc1 | –
5 | > 500 µM | NC(=O)c1c(N)sc2c1CCCCCC2 | –
6 | > 100 µM | COc1ccc(-c2nc3sc(C)c(C)c3c(=O)[nH]2)cc1 | –
7 | 21 µM | Cc1sc(NC(=O)C2CC3CCC2C3)c(C(N)=O)c1C (centres undefined) | –
8 | 2.9 µM | Cc1onc(-c2ccccc2)c1C(=O)Nc1sc(C)c(C)c1C(N)=O | –
9 | 4.2 µM | CCOc1ccc(NC(=O)c2c(NC(=O)c3ccco3)sc3c2CCCCC3)cc1 | –
10 | > 500 µM | Cc1sc(N)c(C(N)=O)c1C | –
11 | 1.7 µM | Cc1sc(NC(=O)c2ccc(Br)o2)c(C(N)=O)c1C | –
12 | 3.4 µM | Cc1sc(NC(=O)c2ccco2)c(C(N)=O)c1C | –
13 | > 500 µM | CCOc1ccc(NC(=O)c2c(NC(=O)c3ccccc3)sc3c2CCCCC3)cc1 | –
14 | > 500 µM | NC(=O)c1ccsc1N | –
15 | – | CC(C)c1ccc(O)c(=O)c(O)c1 [BETA-THUJAPLICINOL] | Activity [6]: inactive; IC50 (Reverse transcriptase): 0.25 µM; IC50 [7]: 0.25 µM
16 | 6.9 µM | NC(=O)c1c(NC(=O)COc2ccccc2)sc2c1CCCCC2 | –
17 | > 100 µM | Cc1sc2nc(-c3ccccc3)[nH]c(=O)c2c1C | –
18 | – | NC(=O)c1c(N)sc2c1CCCCC2 | inhibition [8]: Active; Activity [6]: inactive; Activity [4]: Active; inhibition [9]: inactive; IC50 [2]: 4.3 µM; CC50 [3]: 19.9 µM
19 | 5.1 µM | Cc1sc(NC(=O)c2ccc3c(c2)OCO3)c(C(N)=O)c1C | IC50 [2]: 19 µM; CC50 [3]: 38 µM
20 | 2.8 µM | Cc1ccc(C(=O)Nc2sc(C)c(C)c2C(N)=O)cc1 | –
21 | 27.3 µM | Cc1sc(NC(=O)C2CCCO2)c(C(N)=O)c1C (centres undefined) | –
22 | > 500 µM | Cc1cc(Cl)ccc1CCC(=O)Nc1sc(C)c(C)c1C(N)=O | –
23 | > 500 µM | NC(=O)c1c(N)sc2c1CCC2 | –

Row | SMILES | IC50 [1] | other results
24 | Cc1sc(NC(=O)c2cccc([N+](=O)[O-])c2)c(C(N)=O)c1C | 1.3 µM | Activity [4]: Active
25 | Cc1sc2nc(-c3ccc([N+](=O)[O-])cc3)[nH]c(=O)c2c1C | 0.85 µM | inhibition [5]: inactive; Activity [4]: Active
